FXIIa inh – inhibitors of human coagulation factor XIIa; purified FXIIa, Boc-QGR-AMC fluorogenic substrate, 2 h; inhibition, % at 5 µM; 220,000 tested, 0.3% active; in the data active = inhibition above about 40%
thrombin 1536 – inhibitors of human thrombin. inhibition, % at 5 µM. alpha-thrombin, Boc-VPR-AMC fluorogenic substrate cleavage. AID 1046. 220,000 tested, 0.26% active. P00734;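 active = inhibition at or above 40%; inactive = inhibition below 40%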
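Material: human alpha-thrombin protein; Also added: Boc-VPR-AMC substrate, 15 µM final; Timing: enzyme reaction carried out at room temperature; Signal: fluorescence, ex 355 nm, em 460 nm; Measure: % inhibition of thrombin; Controls: enzyme without compound as high, wells lacking enzyme as low.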
hK5 inh – inhibitors of human kallikrein 5. Q9Y337. recombinant hK5, fluorogenic AMC substrate cleavage. inhibition, % at 5 µM. 210,000 tested, 0.59% active;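 active = inhibition of 40% or more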
FXIa inh – inhibitors of human coagulation factor XIa; P03951; purified FXIa, Boc-Glu-Ala-Arg-AMC fluorogenic substrate; inhibition, % at 5 µM; 220,000 tested, 0.14% active; AID 798;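 active = inhibition of at least 40%; inactive = inhibition below 40%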;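 also: fluorescence of freed AMC excited at 355 nm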
Furin inh – blocks human furin protease activity | 220,000 tested, 0.061% active | P09958 | purified furin, fluorogenic substrate cleavage | inhibition, % at 20 µM or 30 µM; in the data active = inhibition above about 25%
Target sequence (P09958 108-714 limits assumed): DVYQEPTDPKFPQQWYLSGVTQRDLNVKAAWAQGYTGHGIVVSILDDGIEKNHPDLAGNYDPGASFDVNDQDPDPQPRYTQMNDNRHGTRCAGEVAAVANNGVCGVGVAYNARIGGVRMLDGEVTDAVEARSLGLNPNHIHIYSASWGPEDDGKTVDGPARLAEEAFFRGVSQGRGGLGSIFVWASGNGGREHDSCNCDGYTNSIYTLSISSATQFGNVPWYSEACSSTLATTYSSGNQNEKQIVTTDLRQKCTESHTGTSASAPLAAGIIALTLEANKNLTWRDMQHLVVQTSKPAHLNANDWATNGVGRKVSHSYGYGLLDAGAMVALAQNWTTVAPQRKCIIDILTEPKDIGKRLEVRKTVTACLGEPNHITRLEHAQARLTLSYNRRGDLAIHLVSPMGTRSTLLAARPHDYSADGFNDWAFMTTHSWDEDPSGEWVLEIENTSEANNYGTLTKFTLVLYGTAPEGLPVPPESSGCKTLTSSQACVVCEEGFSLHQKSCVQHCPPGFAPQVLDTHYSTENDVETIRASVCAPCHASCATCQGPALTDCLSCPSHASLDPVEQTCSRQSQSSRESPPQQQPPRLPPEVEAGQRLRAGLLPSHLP
Numbers stand for hits; . = inactive; / = not tested or not shown. Hits are enriched below; roughly 1.1% of the tested compounds scored in any of these assays.

SMILES	FXIIa inh	thrombin 1536	hK5 inh	FXIa inh	Furin inh
Nc1nc2n(n1)C(=O)CC(c1ccccc1)N2 (stereo not drawn)	.	.	.	.	.
CC1(C)C(=O)Nc2ccccc2N1C(=O)COC(=O)c1ccc(Cl)c(S(=O)(=O)NCc2ccccc2)c1	.	.	.	.	.
COc1ccc(CN2C(=O)c3cccnc3C2Nc2cc(Cl)ccc2OC)cc1 (stereo not drawn)	.	.	46.4	.	.
Oc1cccc(/C=N/N(Cc2ccccc2)c2ccccc2)c1	/	.	.	.	.
CCc1nnc(NC(=O)CSc2nc3c(cc2C#N)CCCC3)s1	.	.	49	.	.
COCCN(C(=O)C1CC1)c1nnc(-c2ccc(C)cc2)s1	64	.	.	.	.
O=C(Oc1ccc2c(=O)c(Cl)coc2c1)c1cccnc1	.	.	.	66	.
CCN(CC)S(=O)(=O)c1ccc(OC)c(NS(=O)(=O)c2ccc(F)cc2)c1	.	.	42.4	.	.
O=C(c1ccc(N2CCN(CCO)CC2)nc1)N1CCOCC1	.	.	.	.	.
O=S(NC1CCCCC1)C12CC3CC(CC(C3)C1)C2 (stereo not drawn)	62.4	.	.	42.3	.
CCn1c(SCC(=O)Nc2cc(F)ccc2C)nnc1-c1ccccc1O	.	.	.	.	32
CC1(C)NC(=O)N(CCSc2ccc(Cl)cc2)C1=O	.	.	.	.	.
CC(=O)NC(C)c1ccc(Cl)c(Cl)c1 (stereo not drawn)	.	.	68	.	.
Cc1ccc(CSc2ncnc3c2cnn3-c2ccc(C)cc2)cc1	41.4	.	45.0	.	.
Nc1nc(SCn2nnc3ccccc3c2=O)n[nH]1	40.0	.	.	.	.
Cc1ccc(NC2=NC3(CCCCC3)N=C(N)N2)c(C)c1	.	.	.	45.5	.
CCN(CC)c1ccc(/C=N/NS(=O)(=O)c2cccc([N+](=O)[O-])c2)cc1	52	.	.	.	.
Cc1cc(=O)oc(C)c1C(=O)Nc1cccc(F)c1	.	.	.	.	.
COc1cc(NC(=O)c2ccco2)c(OC)cc1NC(=O)Nc1cccc(Cl)c1	.	.	46	.	.
COc1ccc(NCC(=O)Nc2cc(S(=O)(=O)N3CCOCC3)ccc2N2CCOCC2)c(OC)c1	.	.	.	41.9	.
CCCC(=O)n1nc(-c2ccc(C)cc2)nc1NCc1ccco1	.	57.7	/	.	.
O=C1C2CC(O)CN2C(=S)N1Cc1ccccc1 (stereo not drawn)	.	.	.	.	.
Cc1cc(C)cc(NC(=O)c2ccc(Cn3nc(C)c(Cl)c3C)o2)c1	.	.	120.4	.	.
COc1cnc(SCCC(F)=C(F)F)[nH]c1=O	.	.	.	.	.
COc1ccccc1S(=O)(=O)Cc1ccc(C(=O)N2CCN(c3ccccn3)CC2)o1	.	.	.	.	.
SMILES	FXIIa inh	thrombin 1536	hK5 inh	FXIa inh	Furin inh
CC(=O)Nc1cccc(C(=O)N/N=C/c2ccc(C)o2)c1	.	.	.	.	.
COc1ccc(CCn2c(C)cc(C(=O)CCl)c2C)cc1OC	102.7	/	.	.	.
O=C(CNC(=O)c1ccccc1)NCC(=O)OCC(=O)c1ccc(F)cc1	.	.	80.4	.	.
NS(=O)(=O)c1ccc(NC(=S)NC(=O)c2ccco2)cc1	.	.	.	.	.
Cc1ccc(S(=O)(=O)N2CCN(C(C(=O)Nc3ccc(F)cc3)c3ccccc3)CC2)cc1 (stereo not drawn)	.	.	45.6	.	.
Cc1ccc(C)c(NC(=O)c2ccccc2C(=O)c2ccccc2)c1	.	.	.	.	.
CCNC(=S)N/N=C(\C)c1cccc([N+](=O)[O-])c1	.	.	.	.	.
CCCCNC(=O)C1COc2ccccc2O1 (stereo not drawn)	.	.	.	.	.
CCOC(=O)C[n+]1c(C)sc2ccc(OC)cc21	43.1	.	.	.	.
CCN(CC)S(=O)(=O)c1ccc(NS(=O)(=O)c2ccc(F)cc2)cc1	.	.	.	.	.
COc1ccccc1NC(=O)c1sc(NC(=O)c2ccco2)c(C#N)c1C	.	.	.	.	.
O=C(COC(=O)C1CCCCC1)Nc1ccc(S(=O)(=O)N2CCOCC2)cc1	.	.	.	.	.
CC(C)Sc1nnc(NC(=O)c2ccco2)s1	.	.	.	.	.
Cc1ccc(S(=O)(=O)Nn2c(C)nnc2-n2nc(C)cc2C)cc1	.	.	.	.	.
Cc1cc(-n2ccnc2)n2c(nc3ccccc32)c1C#N	106.1	.	.	.	.
CCOC(=O)C(C)n1cnc2sc3c(c2c1=O)CCC3 (stereo not drawn)	.	.	40.5	.	.
Cc1ccccc1N(C(=O)Cc1cccs1)C(C(=O)NCC1CCCO1)c1cccnc1 (stereo not drawn)	.	.	.	.	.
Cc1sc2ncnc(NCC3COc4ccccc4O3)c2c1C (stereo not drawn)	.	.	.	.	.
COc1ccc([N+](=O)[O-])cc1NS(=O)(=O)c1cccc(C(=O)O)c1	.	.	.	.	.
Cc1ccccc1/C=C1\SC(=S)N(/N=C/c2cc([N+](=O)[O-])ccc2O)C1=O	.	56	.	.	.
O=C(CCCN1C(=O)CCC1=O)Nc1ccc(Br)cc1F	.	.	61.5	.	.
CC(=O)Nc1ccc(S(=O)(=O)NC2CCS(=O)(=O)C2)cc1Cl (stereo not drawn)	.	.	.	.	.
CCOC(=O)CSc1nnc(CNC(=O)c2ccc(S(=O)(=O)N3CCCC3)cc2)n1C	.	48	48	.	.
CCn1cc(C(=O)NCc2ccc3c(c2)OCO3)c(=O)c2cc(S(=O)(=O)N3CCOCC3)ccc21	.	93.0	.	.	.
CCOCCn1c(CN2CCOCC2)nc2c1c(=O)[nH]c(=O)n2C	.	.	40.6	.	.
SMILES	FXIIa inh	thrombin 1536	hK5 inh	FXIa inh	Furin inh
Cc1ccc(NC(=O)N(CCC#N)Cc2ccccc2)cc1	.	.	.	.	.
CCOc1ccccc1/C=C(/NC(=O)c1ccccc1)C(=O)NCC(=O)O	.	.	47	.	.
CC(=O)Nc1ccc2nc(NC(=O)COc3cccc(C)c3)sc2c1	.	.	.	.	.
O=C(CSc1nc2ccccc2c(=O)[nH]1)c1cccs1	.	.	.	.	.
COc1ccc(OC)c(CNc2ccc([N+](=O)[O-])cc2C)c1	100.2	.	.	.	.
CCC(CO)NS(=O)(=O)c1cc(-c2nn(C)c(=O)c3ccccc23)ccc1C (stereo not drawn)	.	.	.	.	.
Cc1ccc2c(c1C)NC(C)CC2C (stereo not drawn)	.	.	.	.	26.4
CC(=C/c1ccc(C(C)C)cc1)/C=N/NC(=O)Cn1nnnc1N	.	.	.	.	.
CCOC(=O)N1CCN(C(=O)c2oc3ccc(S(=O)(=O)N4CCOCC4)cc3c2C)CC1	.	40.0	.	.	.
